Experiment [1] has as its system Escherichia coli. Put plainly: Antimicrobial activity against Escherichia coli ATCC 35218 after 24 hrs by broth micro serial dilution method. The format is functional. The conditions noted are these: ATCC 35218, 24 h. The gist of the method: (§1)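 This was broth microdilution in autoclaved Mueller-Hinton broth. 150 µL of compound per well was serially diluted […], and 50 µL of test organism was added. Plates were incubated 24 h at 37 °C and optical density was read.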

The test system of experiment [2] is Escherichia coli. Put plainly: Antimicrobial activity against Escherichia coli ATCC 35218 assessed as diameter of inhibition zone at 20 uM after 24 hrs by Kirby -Baur disc diffusion method. The format is functional. The conditions noted are these: ATCC 35218, 24 h, read-out: DIZ. The gist of the method: (§2)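 Kirby-Bauer disc diffusion was used. Acetone stocks (160 µM) were serially doubled down to 80, 40 and 20 µM. 4 µL of each went onto 5 mm sterile paper discs, which were dried 30 min at 50 °C. Inoculum was 1.5 × 10⁸ CFU/mL diluted to 3 × 10² CFU/mL, and 50 µL was spread on Mueller-Hinton agar. After 24 h at 37 °C the inhibition-zone diameter was measured. Ciprofloxacin served as positive control.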
In general terms: A growth-free zone around the sample is the usual read-out of agar diffusion tests.

Experiment [3] deals with Escherichia coli. Nature of the experiment: Antimicrobial activity against Escherichia coli ATCC 35218 assessed as diameter of inhibition zone at 40 uM after 24 hrs by Kirby -Baur disc diffusion method. In kind it is functional. The conditions noted are these: ATCC 35218, 24 h, read-out: DIZ. The gist of the method:
as §2

In experiment [4] the test system is Escherichia coli. Put plainly: Antimicrobial activity against Escherichia coli ATCC 35218 assessed as diameter of inhibition zone at 80 uM after 24 hrs by Kirby -Baur disc diffusion method. In kind it is functional. To be noted: ATCC 35218, 24 h, read-out: DIZ. The gist of the method: as §2
Experiment [5] deals with Pseudomonas aeruginosa. Put plainly: Antimicrobial activity against Pseudomonas aeruginosa ATCC 15499 after 24 hrs by broth micro serial dilution method. The format is functional. The conditions noted are these: ATCC 15499, 24 h. The gist of the method:
as §1

Experiment [6] deals with Pseudomonas aeruginosa. Nature of the experiment: Antimicrobial activity against Pseudomonas aeruginosa ATCC 15499 assessed as diameter of inhibition zone at 20 uM after 24 hrs by Kirby -Baur disc diffusion method. The format is functional. The conditions noted are these: ATCC 15499, 24 h, read-out: DIZ. The gist of the method:
as §2

For experiment [7], the system named is Pseudomonas aeruginosa. Put plainly: Antimicrobial activity against Pseudomonas aeruginosa ATCC 15499 assessed as diameter of inhibition zone at 40 uM after 24 hrs by Kirby -Baur disc diffusion method. In kind it is functional. To be noted: ATCC 15499, 24 h, read-out: DIZ. The gist of the method:
as §2

The subject of experiment [8] is Pseudomonas aeruginosa. Nature of the experiment: Antimicrobial activity against Pseudomonas aeruginosa ATCC 15499 assessed as diameter of inhibition zone at 80 uM after 24 hrs by Kirby -Baur disc diffusion method. To be noted: ATCC 15499, 24 h, read-out: DIZ. In kind it is functional. The gist of the method:
as §2

Experiment [9] concerns Salmonella typhi. Put plainly: Antimicrobial activity against Salmonella typhi ATCC 23564 after 24 hrs by broth micro serial dilution method. In kind it is functional, Salmonella enterica subsp. enterica serovar Typhi. The conditions noted are these: Salmonella enterica, ATCC 23564, 24 h.
Experiment [10] has as its system Salmonella typhi. Nature of the experiment: Antimicrobial activity against Salmonella typhi ATCC 23564 assessed as diameter of inhibition zone at 20 uM after 24 hrs by Kirby -Baur disc diffusion method. In kind it is functional, Salmonella enterica subsp. enterica serovar Typhi. To be noted: Salmonella enterica, ATCC 23564, 24 h; read-out: DIZ.
Experiment [11] deals with Salmonella typhi. Nature of the experiment: Antimicrobial activity against Salmonella typhi ATCC 23564 assessed as diameter of inhibition zone at 40 uM after 24 hrs by Kirby -Baur disc diffusion method. In kind it is functional, Salmonella enterica subsp. enterica serovar Typhi. To be noted: Salmonella enterica, ATCC 23564, 24 h; read-out: DIZ.
Experiment [12] concerns Salmonella typhi. Put plainly: Antimicrobial activity against Salmonella typhi ATCC 23564 assessed as diameter of inhibition zone at 80 uM after 24 hrs by Kirby -Baur disc diffusion method. The format is functional, Salmonella enterica subsp. enterica serovar Typhi. To be noted: Salmonella enterica, ATCC 23564, 24 h; read-out: DIZ.
Experiment [13] has as its system Bacillus cereus. Put plainly: Antimicrobial activity against Bacillus cereus MTCC 7350 after 24 hrs by broth micro serial dilution method. The format is functional. The conditions noted are these: MTCC 7350, 24 h. The gist of the method:
as §1

In experiment [14] the test system is Bacillus cereus. Put plainly: Antimicrobial activity against Bacillus cereus MTCC 7350 assessed as diameter of inhibition zone at 20 uM after 24 hrs by Kirby -Baur disc diffusion method. The format is functional. The conditions noted are these: MTCC 7350, 24 h, read-out: DIZ. The gist of the method:
as §2

For experiment [15], the system named is Bacillus cereus. Put plainly: Antimicrobial activity against Bacillus cereus MTCC 7350 assessed as diameter of inhibition zone at 40 uM after 24 hrs by Kirby -Baur disc diffusion method. In kind it is functional. The conditions noted are these: MTCC 7350, 24 h, read-out: DIZ. The gist of the method:
as §2

The test system of experiment [16] is Bacillus cereus. Nature of the experiment: Antimicrobial activity against Bacillus cereus MTCC 7350 assessed as diameter of inhibition zone at 80 uM after 24 hrs by Kirby -Baur disc diffusion method. The format is functional. The conditions noted are these: MTCC 7350, 24 h, read-out: DIZ. The gist of the method:
as §2

The subject of experiment [17] is Staphylococcus aureus. Put plainly: Antimicrobial activity against Staphylococcus aureus ATCC 11632 after 24 hrs by broth micro serial dilution method. To be noted: ATCC 11632, 24 h. The format is functional. The gist of the method:
as §1

Experiment [18] concerns Staphylococcus aureus. Nature of the experiment: Antimicrobial activity against Staphylococcus aureus ATCC 11632 assessed as diameter of inhibition zone at 20 uM after 24 hrs by Kirby -Baur disc diffusion method. The conditions noted are these: ATCC 11632, 24 h, read-out: DIZ. The format is functional. The gist of the method: as §2
Experiment [19] relates to Staphylococcus aureus. Put plainly: Antimicrobial activity against Staphylococcus aureus ATCC 11632 assessed as diameter of inhibition zone at 40 uM after 24 hrs by Kirby -Baur disc diffusion method. To be noted: ATCC 11632, 24 h, read-out: DIZ. The format is functional. The gist of the method:
as §2

Experiment [20] relates to Staphylococcus aureus. Put plainly: Antimicrobial activity against Staphylococcus aureus ATCC 11632 assessed as diameter of inhibition zone at 80 uM after 24 hrs by Kirby -Baur disc diffusion method. In kind it is functional. To be noted: ATCC 11632, 24 h, read-out: DIZ. The gist of the method: as §2

Converted amounts (≈) assume the structure as drawn.

As usually defined, the MIC is the lowest concentration that inhibits growth of the organism.

For the molecule `O=C(O)c1cn(C2CC2)c2cc(N3CCNCC3)c(F)cc2c1=O` [CIPROFLOXACIN], the MIC against Escherichia coli [1] turned out to be 1.25 µM (≈ 0.414 µg/mL); with Pseudomonas aeruginosa [5], 1.25 µM (≈ 0.414 µg/mL); in the experiment with Salmonella typhi [9], 2.5 µM (≈ 0.828 µg/mL); in the experiment on Bacillus cereus [13] it was 0.63 µM (≈ 0.209 µg/mL); in the experiment with Staphylococcus aureus [17], 1.25 µM (≈ 0.414 µg/mL). The zone of inhibition at 20 µM in the experiment on Escherichia coli [2] was 29 mm; with Pseudomonas aeruginosa [6], 31 mm; with Salmonella typhi [10], 37 mm; in the experiment with Bacillus cereus [14] it was 32 mm; in the experiment on Staphylococcus aureus [18] it was 29 mm. In addition, the zone of inhibition at 40 µM is 32 mm in the experiment with Escherichia coli [3]; 34 mm in the experiment with Pseudomonas aeruginosa [7]; 44 mm in the experiment with Salmonella typhi [11]; 34 mm with Bacillus cereus [15]; 32 mm in the experiment with Staphylococcus aureus [19]. Moreover, the zone of inhibition at 80 µM with Escherichia coli [4] came out at 36 mm; with Pseudomonas aeruginosa [8] it was 38 mm; with Salmonella typhi [12], 52 mm; in the experiment on Bacillus cereus [16] it was 37 mm; in the experiment with Staphylococcus aureus [20] it was 36 mm.

The values above are taken from ChEMBL document CHEMBL2384906, “Biological activity, design, synthesis and structure activity relationship of some novel derivatives of curcumin containing sulfonamides” (Eur J Med Chem, 2013).
